Results taken from ChEMBL document CHEMBL4014338, “Discovery of Small Molecules as Multi-Toll-like Receptor Agonists with Proinflammatory and Anticancer Activities” (J Med Chem, 2017).
pEC50, pIC50: −log10 of the molar value.

Key:
[1] = test system: HeLa; experiment: Cell cycle arrest in human HeLa cells assessed as accumulation at G0/G1 phase at 10 uM after 24 hrs by propidium iodide staining based flow cytometry (reference value: 52%); assay type: functional
[2] = target: Toll-like receptor 3 (Homo sapiens) (UniProt O15455); experiment: Agonist activity at human TLR3 expressed in HEK293 cells assessed as induction of NF-kB activation-mediated SEAP production at 25 uM after 24 hrs by HTS assay relative to control; assay type: cell-based
Toll-like receptor 3 (Homo sapiens), sequence (O15455 whole entry): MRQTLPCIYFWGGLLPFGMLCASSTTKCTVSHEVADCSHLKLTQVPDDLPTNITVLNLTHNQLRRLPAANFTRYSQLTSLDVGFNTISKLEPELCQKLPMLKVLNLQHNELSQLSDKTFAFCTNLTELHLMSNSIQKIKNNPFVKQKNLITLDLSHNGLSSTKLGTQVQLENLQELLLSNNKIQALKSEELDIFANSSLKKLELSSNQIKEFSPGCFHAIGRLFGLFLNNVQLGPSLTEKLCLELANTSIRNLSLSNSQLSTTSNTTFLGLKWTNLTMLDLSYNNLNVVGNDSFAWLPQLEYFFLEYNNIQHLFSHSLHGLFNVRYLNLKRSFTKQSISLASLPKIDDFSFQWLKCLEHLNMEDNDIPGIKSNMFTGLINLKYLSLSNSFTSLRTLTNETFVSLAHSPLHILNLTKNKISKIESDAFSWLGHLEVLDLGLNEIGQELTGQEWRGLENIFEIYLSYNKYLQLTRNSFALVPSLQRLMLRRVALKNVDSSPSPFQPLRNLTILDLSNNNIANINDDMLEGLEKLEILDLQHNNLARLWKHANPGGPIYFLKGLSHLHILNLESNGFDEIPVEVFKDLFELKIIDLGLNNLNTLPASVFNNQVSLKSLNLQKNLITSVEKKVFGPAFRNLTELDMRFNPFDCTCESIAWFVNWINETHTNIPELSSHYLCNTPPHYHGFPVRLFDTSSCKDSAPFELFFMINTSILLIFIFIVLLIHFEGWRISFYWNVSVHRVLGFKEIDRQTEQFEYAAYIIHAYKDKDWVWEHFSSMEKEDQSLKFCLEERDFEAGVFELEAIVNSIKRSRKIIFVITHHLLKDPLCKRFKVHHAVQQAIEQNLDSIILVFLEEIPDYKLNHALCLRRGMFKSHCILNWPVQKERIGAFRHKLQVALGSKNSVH
In short: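 hTLR3 HEK293 SEAP reporter cells seeded at 5 × 10^4 cells/well for 24 h, exposed to 25 μM for 24 h. Supernatant SEAP detected with QUANTI-Blue (1 h, 37 °C, OD 620 nm). Activation normalized to untreated cells and expressed as fold change.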

[3] = target: Toll-like receptor 4 (Homo sapiens, UniProt O00206); experiment: Agonist activity at human TLR4 expressed in HEK293 cells assessed as induction of NF-kB activation-mediated SEAP production after 24 hrs by HTS assay; assay type: cell-based
Toll-like receptor 4, sequence (O00206 whole entry): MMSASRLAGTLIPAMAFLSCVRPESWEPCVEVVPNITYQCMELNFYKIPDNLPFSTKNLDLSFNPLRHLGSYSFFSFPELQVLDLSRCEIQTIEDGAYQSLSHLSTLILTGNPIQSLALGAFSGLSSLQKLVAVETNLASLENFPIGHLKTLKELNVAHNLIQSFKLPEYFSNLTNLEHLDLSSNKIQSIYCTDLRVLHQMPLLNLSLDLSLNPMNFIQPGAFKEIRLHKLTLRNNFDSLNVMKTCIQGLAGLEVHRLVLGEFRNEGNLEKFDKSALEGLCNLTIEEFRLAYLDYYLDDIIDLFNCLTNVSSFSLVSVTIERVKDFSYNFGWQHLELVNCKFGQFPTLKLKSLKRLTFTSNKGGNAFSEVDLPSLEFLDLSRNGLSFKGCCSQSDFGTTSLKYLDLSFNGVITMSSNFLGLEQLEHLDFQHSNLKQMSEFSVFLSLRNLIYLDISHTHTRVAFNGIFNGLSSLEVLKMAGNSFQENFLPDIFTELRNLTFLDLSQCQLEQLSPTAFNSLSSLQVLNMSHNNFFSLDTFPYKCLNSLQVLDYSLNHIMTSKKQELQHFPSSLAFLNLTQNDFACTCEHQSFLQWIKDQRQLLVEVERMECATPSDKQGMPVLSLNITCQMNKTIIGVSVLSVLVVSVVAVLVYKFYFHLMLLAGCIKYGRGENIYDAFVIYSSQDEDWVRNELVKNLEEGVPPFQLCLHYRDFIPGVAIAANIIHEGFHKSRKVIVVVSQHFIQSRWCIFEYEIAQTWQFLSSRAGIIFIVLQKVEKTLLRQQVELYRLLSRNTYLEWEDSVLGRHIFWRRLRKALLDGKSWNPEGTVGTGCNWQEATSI
In short: (§1)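 Stable HEK293 lines expressing a single hTLR plus a SEAP reporter, grown in DMEM/10% FBS with selective antibiotics. Seeded at 5 × 10^4 cells/well for 24 h at 37 °C, then treated 24 h. Supernatant mixed with QUANTI-Blue, 1 h at 37 °C, OD 620 nm. Cognate agonists: Pam3CSK4 (TLR2), poly I:C (TLR3), LPS (TLR4), FLA-BS (TLR5), R848 (TLR7). EC50 as mean ± SD.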

[4] = target: Toll-like receptor 5 (Homo sapiens, UniProt O60602); experiment: Agonist activity at human TLR5 expressed in HEK293 cells assessed as induction of NF-kB activation-mediated SEAP production after 24 hrs by HTS assay; assay type: cell-based; in short: as §1
Toll-like receptor 5, sequence (O60602 whole entry): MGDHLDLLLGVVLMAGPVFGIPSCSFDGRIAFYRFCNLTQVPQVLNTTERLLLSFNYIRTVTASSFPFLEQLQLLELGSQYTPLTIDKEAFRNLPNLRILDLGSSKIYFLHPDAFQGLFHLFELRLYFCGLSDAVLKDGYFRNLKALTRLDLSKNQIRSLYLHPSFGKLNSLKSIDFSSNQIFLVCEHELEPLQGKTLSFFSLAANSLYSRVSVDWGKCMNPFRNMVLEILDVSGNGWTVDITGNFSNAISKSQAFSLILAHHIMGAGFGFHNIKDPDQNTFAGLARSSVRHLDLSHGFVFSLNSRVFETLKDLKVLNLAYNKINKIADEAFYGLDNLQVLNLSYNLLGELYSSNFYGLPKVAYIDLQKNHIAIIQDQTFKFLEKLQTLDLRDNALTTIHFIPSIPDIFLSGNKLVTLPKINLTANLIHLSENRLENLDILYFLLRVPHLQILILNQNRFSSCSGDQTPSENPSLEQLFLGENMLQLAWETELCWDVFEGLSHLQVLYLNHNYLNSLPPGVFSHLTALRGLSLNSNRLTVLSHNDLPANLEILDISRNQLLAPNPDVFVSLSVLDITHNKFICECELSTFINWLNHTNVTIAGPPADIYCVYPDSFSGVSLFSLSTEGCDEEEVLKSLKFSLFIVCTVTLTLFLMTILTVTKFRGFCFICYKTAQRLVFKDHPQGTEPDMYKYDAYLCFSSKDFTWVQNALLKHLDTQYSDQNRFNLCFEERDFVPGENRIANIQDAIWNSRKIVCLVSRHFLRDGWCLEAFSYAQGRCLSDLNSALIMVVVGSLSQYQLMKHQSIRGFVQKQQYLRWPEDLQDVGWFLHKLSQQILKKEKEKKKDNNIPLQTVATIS

[5] = target: T1, Toll-like receptor 7 (Homo sapiens, UniProt Q9NYK1); experiment: Agonist activity at human TLR7 expressed in HEK293 cells assessed as induction of NF-kB activation-mediated SEAP production after 24 hrs by HTS assay; assay type: cell-based; in short: as §1
T1 sequence (Q9NYK1 whole entry): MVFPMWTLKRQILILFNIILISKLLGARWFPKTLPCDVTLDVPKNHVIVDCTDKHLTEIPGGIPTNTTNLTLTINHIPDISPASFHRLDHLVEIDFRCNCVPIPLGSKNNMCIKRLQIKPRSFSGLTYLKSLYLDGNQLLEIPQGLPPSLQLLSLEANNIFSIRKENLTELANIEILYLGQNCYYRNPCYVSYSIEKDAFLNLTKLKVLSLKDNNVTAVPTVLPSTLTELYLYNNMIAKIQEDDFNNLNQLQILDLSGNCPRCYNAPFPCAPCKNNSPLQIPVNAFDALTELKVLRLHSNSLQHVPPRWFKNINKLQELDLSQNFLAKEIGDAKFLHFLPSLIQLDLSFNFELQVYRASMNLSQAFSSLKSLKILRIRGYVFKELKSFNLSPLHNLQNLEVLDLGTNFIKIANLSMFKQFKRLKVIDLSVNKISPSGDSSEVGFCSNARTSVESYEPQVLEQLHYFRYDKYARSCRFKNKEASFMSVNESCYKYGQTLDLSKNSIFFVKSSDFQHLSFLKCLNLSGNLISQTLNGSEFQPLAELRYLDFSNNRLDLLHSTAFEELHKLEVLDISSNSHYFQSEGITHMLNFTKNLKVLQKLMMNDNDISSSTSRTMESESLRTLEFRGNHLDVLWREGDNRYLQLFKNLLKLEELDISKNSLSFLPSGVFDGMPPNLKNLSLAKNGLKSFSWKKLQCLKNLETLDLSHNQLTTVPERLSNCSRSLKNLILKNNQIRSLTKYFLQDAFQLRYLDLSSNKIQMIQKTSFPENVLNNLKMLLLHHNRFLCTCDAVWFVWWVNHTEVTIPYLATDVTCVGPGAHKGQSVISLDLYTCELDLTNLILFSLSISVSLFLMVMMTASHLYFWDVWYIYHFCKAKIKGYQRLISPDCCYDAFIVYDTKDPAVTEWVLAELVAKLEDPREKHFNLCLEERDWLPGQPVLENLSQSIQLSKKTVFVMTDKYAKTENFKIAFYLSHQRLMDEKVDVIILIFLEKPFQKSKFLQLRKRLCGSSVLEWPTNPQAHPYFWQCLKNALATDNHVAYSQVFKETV

[6] = target: T2, Toll-like receptor 3/8/9 (Homo sapiens) (UniProt O15455+Q9NR96+Q9NR97); experiment: Agonist activity at TLR3/TLR8/TLR9 in human THP1 cells assessed as increase in IL-6 mRNA level after 12 hrs by qRT-PCR method; assay type: cell-based
T2 sequence (O15455 whole entry, looked up): as the sequence (O15455 whole entry) above
T2 sequence (Q9NR96 whole entry, looked up): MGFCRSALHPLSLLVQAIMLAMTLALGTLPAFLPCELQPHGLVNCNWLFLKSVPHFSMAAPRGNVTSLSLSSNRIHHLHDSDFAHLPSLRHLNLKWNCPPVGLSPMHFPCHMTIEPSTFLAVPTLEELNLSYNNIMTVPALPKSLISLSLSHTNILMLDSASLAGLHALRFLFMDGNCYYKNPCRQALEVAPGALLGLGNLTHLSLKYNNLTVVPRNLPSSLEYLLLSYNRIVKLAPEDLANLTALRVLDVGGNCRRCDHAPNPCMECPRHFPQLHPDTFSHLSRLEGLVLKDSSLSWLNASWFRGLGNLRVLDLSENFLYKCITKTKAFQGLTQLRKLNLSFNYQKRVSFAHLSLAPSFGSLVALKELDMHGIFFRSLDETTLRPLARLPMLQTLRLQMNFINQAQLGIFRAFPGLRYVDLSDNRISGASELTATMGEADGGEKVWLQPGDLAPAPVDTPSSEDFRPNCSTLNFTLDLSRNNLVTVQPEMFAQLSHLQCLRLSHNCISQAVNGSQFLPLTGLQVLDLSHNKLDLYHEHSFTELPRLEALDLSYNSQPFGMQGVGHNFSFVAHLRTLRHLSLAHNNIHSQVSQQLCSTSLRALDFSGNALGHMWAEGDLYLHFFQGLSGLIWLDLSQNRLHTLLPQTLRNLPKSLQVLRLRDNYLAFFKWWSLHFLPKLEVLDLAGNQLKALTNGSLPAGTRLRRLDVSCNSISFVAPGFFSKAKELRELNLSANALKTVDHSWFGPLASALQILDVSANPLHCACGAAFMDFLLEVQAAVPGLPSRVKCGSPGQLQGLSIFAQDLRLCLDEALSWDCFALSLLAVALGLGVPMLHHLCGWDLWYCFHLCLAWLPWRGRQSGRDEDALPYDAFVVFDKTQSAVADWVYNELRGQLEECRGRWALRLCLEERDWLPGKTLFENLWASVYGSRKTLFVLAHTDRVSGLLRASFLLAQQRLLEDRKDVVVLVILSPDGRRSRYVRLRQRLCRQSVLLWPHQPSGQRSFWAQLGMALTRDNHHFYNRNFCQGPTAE
T2 sequence (Q9NR97 whole entry, looked up): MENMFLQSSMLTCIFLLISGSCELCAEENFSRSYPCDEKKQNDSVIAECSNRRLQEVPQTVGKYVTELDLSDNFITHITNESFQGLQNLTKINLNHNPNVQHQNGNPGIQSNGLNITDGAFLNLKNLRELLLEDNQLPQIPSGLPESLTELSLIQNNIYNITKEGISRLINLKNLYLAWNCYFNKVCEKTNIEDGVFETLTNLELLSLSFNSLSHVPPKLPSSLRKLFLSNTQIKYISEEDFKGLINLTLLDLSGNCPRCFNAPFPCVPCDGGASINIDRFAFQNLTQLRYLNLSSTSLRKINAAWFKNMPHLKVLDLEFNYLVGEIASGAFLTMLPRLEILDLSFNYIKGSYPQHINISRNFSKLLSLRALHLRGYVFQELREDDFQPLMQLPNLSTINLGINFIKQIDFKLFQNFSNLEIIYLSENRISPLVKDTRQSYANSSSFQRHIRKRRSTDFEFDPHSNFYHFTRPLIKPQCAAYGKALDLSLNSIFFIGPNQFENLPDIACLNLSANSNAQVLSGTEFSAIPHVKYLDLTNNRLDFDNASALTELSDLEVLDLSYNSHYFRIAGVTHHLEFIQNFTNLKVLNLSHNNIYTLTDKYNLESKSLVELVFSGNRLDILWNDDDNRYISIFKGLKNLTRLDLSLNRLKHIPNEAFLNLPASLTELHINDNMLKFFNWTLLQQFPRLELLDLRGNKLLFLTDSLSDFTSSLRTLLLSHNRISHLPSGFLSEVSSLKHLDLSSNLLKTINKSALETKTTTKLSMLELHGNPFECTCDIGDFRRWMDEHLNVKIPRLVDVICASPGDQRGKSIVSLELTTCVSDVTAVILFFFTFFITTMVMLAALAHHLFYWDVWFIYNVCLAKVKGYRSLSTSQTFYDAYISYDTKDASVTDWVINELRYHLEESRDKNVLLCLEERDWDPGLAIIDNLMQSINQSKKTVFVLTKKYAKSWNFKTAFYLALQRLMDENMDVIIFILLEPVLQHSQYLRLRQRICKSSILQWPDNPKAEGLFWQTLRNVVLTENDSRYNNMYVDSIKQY
In short: (§2)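 THP-1 cells (1.5 × 10^6/well) differentiated with PMA (20 nM) for 2 days, then 24 h in fresh RPMI 1640; nonadherent cells removed. Treated with indicated compound concentrations for 12 h, washed with PBS, and mRNA measured by qRT-PCR. Expressed as fold change versus untreated control, poly I:C (5 μg/mL) as reference. Mean ± SD of three independent experiments.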

[7] = target: T2, Toll-like receptor 3/8/9 (Homo sapiens); experiment: Agonist activity at TLR3/TLR8/TLR9 in human THP1 cells assessed as increase in IL-8 mRNA level after 12 hrs by qRT-PCR method; assay type: cell-based; in short: as §2
[8] = test system: HeLa; experiment: Antiproliferative activity against human HeLa cells after 24 hrs by WST1 assay; assay type: functional, cell-based
In short: (§3)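 Cells seeded at 5 × 10^3/well and left 24 h, then given a concentration series for 24, 48 or 72 h. WST-1 reagent added and incubated at 37 °C for 30 min–2 h until color change; absorbance 450 nm. Growth inhibition = (1 − [sample − background]/[control − background]) × 100. IC50 mean ± SD, three cell preparations.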

[9] = test system: HMEC; experiment: Antiproliferative activity against HMEC after 24 hrs by WST1 assay; assay type: cell-based; settings: Homo sapiens; in short: as §3
[10] = test system: HMEC; experiment: Antiproliferative activity against HMEC after 48 hrs by WST1 assay; assay type: cell-based; settings: Homo sapiens; in short: as §3
[11] = test system: HMEC; experiment: Antiproliferative activity against HMEC after 72 hrs by WST1 assay; assay type: cell-based; settings: Homo sapiens; in short: as §3
[12] = test system: HeLa; experiment: Cell cycle arrest in human HeLa cells assessed as accumulation at G0/G1 phase at 20 uM after 24 hrs by propidium iodide staining based flow cytometry (reference value: 52%); assay type: functional
[13] = test system: HeLa; experiment: Cell cycle arrest in human HeLa cells assessed as accumulation at S phase at 20 uM after 24 hrs by propidium iodide staining based flow cytometry (reference value: 31%); assay type: functional
[14] = test system: HeLa; experiment: Cell cycle arrest in human HeLa cells assessed as accumulation at G0/G1 phase at 30 uM after 24 hrs by propidium iodide staining based flow cytometry (reference value: 52%); assay type: functional
[15] = test system: HeLa; experiment: Cell cycle arrest in human HeLa cells assessed as accumulation at S phase at 30 uM after 24 hrs by propidium iodide staining based flow cytometry (reference value: 31%); assay type: functional
[16] = test system: HeLa; experiment: Cell cycle arrest in human HeLa cells assessed as accumulation at S phase at 40 uM after 24 hrs by propidium iodide staining based flow cytometry (reference value: 31%); assay type: functional
[17] = test system: HeLa; experiment: Cell cycle arrest in human HeLa cells assessed as accumulation at G2/M phase at 40 uM after 24 hrs by propidium iodide staining based flow cytometry (reference value: 17%); assay type: functional

With O=[N+]([O-])c1ccc(COc2cc3c(cc2OCc2ccc([N+](=O)[O-])cc2)OC2(C=C3)CCOCC2)cc1 the Activity [1] was 46%, the fold change (FC) [2] was 13.9 and the pEC50 [3] was under 4.00. For the same compound, the pEC50 [4] was under 4.00, the pEC50 [5] was under 4.00 and the Activity [6] was “Dose-dependent effect”. For the same compound, the Activity [7] was “Dose-dependent effect”, the Activity [8] was “Dose-dependent effect” and the pIC50 [8] was 4.41. For the same compound, the pIC50 [9] was under 4.00, the pIC50 [10] was under 4.00 and the pIC50 [11] was 4.10. The Activity [12] was 43%, the Activity [13] was 37% and the Activity [14] was 41%. It also gave an Activity [15] of 39%, an Activity [16] of 41% and an Activity [17] of 19%.
